System: HEK-293T
Test: Multiplex assay against HEK293T
Format: toxicity, cell-based
Conditions: human
Procedure, shortened: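 Compound was added to live cells that had been stained at seeding with Hoechst33342, BioTracker Green Microtubule Cytoskeleton Dye, MitoTracker Red and Annexin V Alexa Fluor 680, and imaging followed on a CQ1 microscope at 37°C and 5% CO2. CellPathfinder machine-learning gating divided cells into Hoechst high-intensity objects or normal cells, normal cells into healthy, pyknosed or fragmented nuclei, and pyknosed cells into mitotic or apoptotic. Tubulin, mitochondrial-mass and membrane-permeability phenotypes are per cents of healthy-nucleus cells.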

[1] = 12 h, 1 µM, compound concentration 1 uM, replicate 1
[2] = 12 h, 1 µM, compound concentration 1 uM, replicate 2
[3] = 12 h, 10 µM, compound concentration 10 uM, replicate 1
[4] = 12 h, 10 µM, compound concentration 10 uM, replicate 2
[5] = 24 h, 1 µM, compound concentration 1 uM, replicate 1
[6] = 24 h, 1 µM, compound concentration 1 uM, replicate 2
[7] = 24 h, 10 µM, compound concentration 10 uM, replicate 1
[8] = 24 h, 10 µM, compound concentration 10 uM, replicate 2
[9] = 48 h, 1 µM, compound concentration 1 uM, replicate 1
[10] = 48 h, 1 µM, compound concentration 1 uM, replicate 2
[11] = 48 h, 10 µM, compound concentration 10 uM, replicate 1
[12] = 48 h, 10 µM, compound concentration 10 uM, replicate 2

Question: `O=C(NCCNCC(O)COc1ccc(O)cc1)N1CCOCC1.O=C(NCCNCC(O)COc1ccc(O)cc1)N1CCOCC1.O=C(O)/C=C/C(=O)O` (stereo unspecified) [XAMOTEROL FUMARATE] was tested. Which “Population Apoptotic (%)” value [1] did it give?
Answer: Its value is 39%.

Question: What about the “Population Fragmented Nuclei (%)” value [1] of the same compound?
Answer: The value was 5%.

Question: And the “Population Healthy Nuclei (%)” value [1]?
Answer: The value was 79%.

Question: And the “Population Hoechst High Intensity Objects (%)” value [1]?
Answer: The value was 4%.

Question: And the “Population Membrane Permeable-Phenotype (%)” value [1]?
Answer: Its value is 0%.

Question: What about the “Population Mitochondria Different-Phenotype (%)” value [1] of the same compound?
Answer: Its value is 39%.

Question: And the “Population Mitotic Cells (%)” value [1]?
Answer: The value was 60%.

Question: And the “Population Normal (%)” value [1]?
Answer: The value was 95%.

Question: And the “Population Pyknosed Nuclei (%)” value [1]?
Answer: Its value is 14%.

Question: What about the “Population Tubulin-Different-Phenotype (%)” value [1] of the same compound?
Answer: Its value is 26%.

Question: And the “Total Cell Count” value [1]?
Answer: The value was 339.

Question: And the “Population Apoptotic (%)” value [2]?
Answer: Its value is 60%.

Question: What about the “Population Healthy Nuclei (%)” value [2] of the same compound?
Answer: Its value is 76%.

Question: And the “Population Hoechst High Intensity Objects (%)” value [2]?
Answer: The value was 14%.

Question: What about the “Population Mitochondria Different-Phenotype (%)” value [2] of the same compound?
Answer: The value was 57%.

Question: And the “Population Mitotic Cells (%)” value [2]?
Answer: Its value is 39%.

Question: And the “Population Normal (%)” value [2]?
Answer: The value was 85%.

Question: And the “Population Pyknosed Nuclei (%)” value [2]?
Answer: Its value is 17%.

Question: What about the “Population Tubulin-Different-Phenotype (%)” value [2] of the same compound?
Answer: Its value is 21%.

Question: What about the “Total Cell Count” value [2] of the same compound?
Answer: The value was 271.

Question: What about the “Population Apoptotic (%)” value [3] of the same compound?
Answer: The value was 35%.

Question: And the “Population Fragmented Nuclei (%)” value [3]?
Answer: Its value is 7%.

Question: And the “Population Healthy Nuclei (%)” value [3]?
Answer: Its value is 83%.

Question: And the “Population Hoechst High Intensity Objects (%)” value [3]?
Answer: Its value is 6%.

Question: What about the “Population Membrane Permeable-Phenotype (%)” value [3] of the same compound?
Answer: The value was 0%.

Question: And the “Population Mitochondria Different-Phenotype (%)” value [3]?
Answer: Its value is 39%.

Question: And the “Population Mitotic Cells (%)” value [3]?
Answer: Its value is 65%.

Question: What about the “Population Normal (%)” value [3] of the same compound?
Answer: Its value is 93%.

Question: What about the “Population Pyknosed Nuclei (%)” value [3] of the same compound?
Answer: The value was 8%.

Question: And the “Population Tubulin-Different-Phenotype (%)” value [3]?
Answer: The value was 19%.

Question: What about the “Total Cell Count” value [3] of the same compound?
Answer: The value was 499.

Question: And the “Population Apoptotic (%)” value [4]?
Answer: Its value is 29%.

Question: And the “Population Fragmented Nuclei (%)” value [4]?
Answer: The value was 4%.

Question: What about the “Population Healthy Nuclei (%)” value [4] of the same compound?
Answer: The value was 86%.

Question: What about the “Population Hoechst High Intensity Objects (%)” value [4] of the same compound?
Answer: The value was 5%.

Question: What about the “Population Mitochondria Different-Phenotype (%)” value [4] of the same compound?
Answer: Its value is 62%.

Question: And the “Population Mitotic Cells (%)” value [4]?
Answer: Its value is 70%.

Question: And the “Population Normal (%)” value [4]?
Answer: The value was 94%.

Question: What about the “Population Pyknosed Nuclei (%)” value [4] of the same compound?
Answer: Its value is 9%.

Question: And the “Population Tubulin-Different-Phenotype (%)” value [4]?
Answer: The value was 23%.

Question: And the “Total Cell Count” value [4]?
Answer: The value was 406.

Question: What about the “Population Apoptotic (%)” value [5] of the same compound?
Answer: The value was 26%.

Question: What about the “Population Fragmented Nuclei (%)” value [5] of the same compound?
Answer: The value was 8%.

Question: And the “Population Healthy Nuclei (%)” value [5]?
Answer: The value was 78%.

Question: And the “Population Hoechst High Intensity Objects (%)” value [5]?
Answer: The value was 6%.

Question: And the “Population Membrane Permeable-Phenotype (%)” value [5]?
Answer: The value was 0%.

Question: And the “Population Mitochondria Different-Phenotype (%)” value [5]?
Answer: Its value is 18%.

Question: What about the “Population Mitotic Cells (%)” value [5] of the same compound?
Answer: The value was 73%.

Question: What about the “Population Normal (%)” value [5] of the same compound?
Answer: The value was 93%.

Question: And the “Population Pyknosed Nuclei (%)” value [5]?
Answer: The value was 12%.

Question: What about the “Population Tubulin-Different-Phenotype (%)” value [5] of the same compound?
Answer: Its value is 17%.

Question: What about the “Total Cell Count” value [5] of the same compound?
Answer: The value was 475.

Question: And the “Population Apoptotic (%)” value [6]?
Answer: Its value is 45%.

Question: And the “Population Fragmented Nuclei (%)” value [6]?
Answer: The value was 9%.

Question: And the “Population Healthy Nuclei (%)” value [6]?
Answer: Its value is 80%.

Question: What about the “Population Hoechst High Intensity Objects (%)” value [6] of the same compound?
Answer: The value was 13%.

Question: What about the “Population Mitochondria Different-Phenotype (%)” value [6] of the same compound?
Answer: The value was 38%.

Question: And the “Population Mitotic Cells (%)” value [6]?
Answer: Its value is 54%.

Question: And the “Population Normal (%)” value [6]?
Answer: The value was 86%.

Question: And the “Population Pyknosed Nuclei (%)” value [6]?
Answer: Its value is 10%.

Question: And the “Population Tubulin-Different-Phenotype (%)” value [6]?
Answer: The value was 15%.

Question: And the “Total Cell Count” value [6]?
Answer: Its value is 366.

Question: What about the “Population Apoptotic (%)” value [7] of the same compound?
Answer: Its value is 21%.

Question: What about the “Population Fragmented Nuclei (%)” value [7] of the same compound?
Answer: Its value is 9%.

Question: What about the “Population Healthy Nuclei (%)” value [7] of the same compound?
Answer: The value was 79%.

Question: What about the “Population Hoechst High Intensity Objects (%)” value [7] of the same compound?
Answer: The value was 5%.

Question: And the “Population Membrane Permeable-Phenotype (%)” value [7]?
Answer: The value was 0%.

Question: And the “Population Mitochondria Different-Phenotype (%)” value [7]?
Answer: Its value is 25%.

Question: And the “Population Mitotic Cells (%)” value [7]?
Answer: The value was 78%.

Question: And the “Population Normal (%)” value [7]?
Answer: Its value is 94%.

Question: What about the “Population Pyknosed Nuclei (%)” value [7] of the same compound?
Answer: Its value is 11%.

Question: What about the “Population Tubulin-Different-Phenotype (%)” value [7] of the same compound?
Answer: The value was 12%.

Question: And the “Total Cell Count” value [7]?
Answer: Its value is 632.

Question: What about the “Population Apoptotic (%)” value [8] of the same compound?
Answer: Its value is 33%.

Question: What about the “Population Fragmented Nuclei (%)” value [8] of the same compound?
Answer: Its value is 7%.

Question: What about the “Population Healthy Nuclei (%)” value [8] of the same compound?
Answer: The value was 85%.

Question: And the “Population Hoechst High Intensity Objects (%)” value [8]?
Answer: Its value is 4%.

Question: And the “Population Mitochondria Different-Phenotype (%)” value [8]?
Answer: Its value is 42%.

Question: And the “Population Mitotic Cells (%)” value [8]?
Answer: The value was 66%.

Question: And the “Population Normal (%)” value [8]?
Answer: The value was 95%.

Question: And the “Population Pyknosed Nuclei (%)” value [8]?
Answer: Its value is 7%.

Question: And the “Population Tubulin-Different-Phenotype (%)” value [8]?
Answer: The value was 17%.

Question: And the “Total Cell Count” value [8]?
Answer: The value was 542.

Question: And the “Population Apoptotic (%)” value [9]?
Answer: Its value is 21%.

Question: And the “Population Fragmented Nuclei (%)” value [9]?
Answer: The value was 14%.

Question: And the “Population Healthy Nuclei (%)” value [9]?
Answer: The value was 77%.

Question: And the “Population Hoechst High Intensity Objects (%)” value [9]?
Answer: Its value is 2%.

Question: What about the “Population Membrane Permeable-Phenotype (%)” value [9] of the same compound?
Answer: The value was 2%.

Question: And the “Population Mitochondria Different-Phenotype (%)” value [9]?
Answer: The value was 11%.

Question: And the “Population Mitotic Cells (%)” value [9]?
Answer: The value was 78%.

Question: And the “Population Normal (%)” value [9]?
Answer: Its value is 97%.

Question: And the “Population Pyknosed Nuclei (%)” value [9]?
Answer: Its value is 7%.

Question: What about the “Population Tubulin-Different-Phenotype (%)” value [9] of the same compound?
Answer: Its value is 9%.

Question: What about the “Total Cell Count” value [9] of the same compound?
Answer: The value was 918.

Question: And the “Population Apoptotic (%)” value [10]?
Answer: The value was 41%.

Question: What about the “Population Fragmented Nuclei (%)” value [10] of the same compound?
Answer: Its value is 11%.

Question: What about the “Population Healthy Nuclei (%)” value [10] of the same compound?
Answer: The value was 81%.

Question: What about the “Population Hoechst High Intensity Objects (%)” value [10] of the same compound?
Answer: Its value is 4%.

Question: And the “Population Membrane Permeable-Phenotype (%)” value [10]?
Answer: Its value is 0%.

Question: And the “Population Mitochondria Different-Phenotype (%)” value [10]?
Answer: The value was 18%.

Question: And the “Population Mitotic Cells (%)” value [10]?
Answer: The value was 58%.

Question: And the “Population Normal (%)” value [10]?
Answer: Its value is 95%.

Question: What about the “Population Pyknosed Nuclei (%)” value [10] of the same compound?
Answer: Its value is 6%.

Question: What about the “Population Tubulin-Different-Phenotype (%)” value [10] of the same compound?
Answer: Its value is 10%.

Question: And the “Total Cell Count” value [10]?
Answer: Its value is 526.

Question: What about the “Population Apoptotic (%)” value [11] of the same compound?
Answer: Its value is 17%.

Question: And the “Population Fragmented Nuclei (%)” value [11]?
Answer: The value was 15%.

Question: And the “Population Healthy Nuclei (%)” value [11]?
Answer: Its value is 79%.

Question: What about the “Population Hoechst High Intensity Objects (%)” value [11] of the same compound?
Answer: Its value is 0%.

Question: What about the “Population Membrane Permeable-Phenotype (%)” value [11] of the same compound?
Answer: The value was 1%.

Question: And the “Population Mitochondria Different-Phenotype (%)” value [11]?
Answer: The value was 13%.

Question: What about the “Population Mitotic Cells (%)” value [11] of the same compound?
Answer: The value was 82%.

Question: What about the “Population Normal (%)” value [11] of the same compound?
Answer: Its value is 99%.

Question: And the “Population Pyknosed Nuclei (%)” value [11]?
Answer: Its value is 5%.

Question: And the “Population Tubulin-Different-Phenotype (%)” value [11]?
Answer: Its value is 6%.

Question: And the “Total Cell Count” value [11]?
Answer: Its value is 1116.

Question: And the “Population Apoptotic (%)” value [12]?
Answer: The value was 25%.

Question: And the “Population Fragmented Nuclei (%)” value [12]?
Answer: Its value is 16%.

Question: And the “Population Healthy Nuclei (%)” value [12]?
Answer: The value was 77%.

Question: And the “Population Hoechst High Intensity Objects (%)” value [12]?
Answer: Its value is 2%.

Question: And the “Population Membrane Permeable-Phenotype (%)” value [12]?
Answer: The value was 0%.

Question: And the “Population Mitochondria Different-Phenotype (%)” value [12]?
Answer: The value was 16%.

Question: What about the “Population Mitotic Cells (%)” value [12] of the same compound?
Answer: Its value is 74%.

Question: And the “Population Normal (%)” value [12]?
Answer: Its value is 97%.

Question: What about the “Population Tubulin-Different-Phenotype (%)” value [12] of the same compound?
Answer: The value was 10%.

Question: And the “Total Cell Count” value [12]?
Answer: The value was 827.
